The results in this text go back to ChEMBL document CHEMBL4145595, “Discovery of MK-8282 as a Potent G-Protein-Coupled Receptor 119 Agonist for the Treatment of Type 2 Diabetes” (ACS Med Chem Lett, 2018).

Broadly, the EC50 is the midpoint of the concentration-response curve. A word on the solubility: it is the dissolved amount per volume that the medium holds.

Structures are written as SMILES. Converted amounts (≈) assume the structure as drawn. The source made the active and inactive calls. The calls are words filed in the database; no cut-off is given here.

The test system of one series is Rattus norvegicus. The series can be described thus: Antidiabetic activity in Sprague-Dawley rat assessed as reduction in glucose excursion at 1 mg/kg, po pretreated followed by glucose challenge measured after 10 to 30 mins by OGTT. The format is functional, organism-based. The gist of the method:
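Sprague-Dawley rats underwent an oral glucose tolerance test with glucose excursion measured. Sitagliptin was dosed at 1 mpk and agonist at 3 mpk, alone or co-administered.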

Series [1] has as its system Mus musculus. In words: Antidiabetic activity in C57Bl/6NCrl mouse assessed as increase in plasma GLP1 (7 to 36) amide levels at 3 mg/kg, po administered via gavage pretreated followed by glucose-challenge measured after 10 mins. It is filed as functional, organism-based.
For series [2], the system named is Mus musculus. The series can be described thus: Glucose lowering effect in C57Bl/6NCrl mouse assessed as reduction in glucose level at 3 mg/kg, po administered via gavage pretreated for 30 mins followed by glucose-challenge measured after 20 mins by OGTT relative to control. The format is functional. The gist of the method:
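Overnight-fasted mice got compound or vehicle orally at 3 to 10 mg/kg. Glucose (3 g/kg po) was given 30 min post-dose. Blood glucose was read by hand-held glucometer before dosing, before glucose and 20 min after glucose. Glucose lowering (%) = [(1 − 20 min glucose of treated / 20 min glucose of vehicle) × 100].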

For series [3], the target named is T1, Glucose-dependent insulinotropic receptor (Mus musculus) (UniProt Q7TQP3).
T1 sequence (whole entry): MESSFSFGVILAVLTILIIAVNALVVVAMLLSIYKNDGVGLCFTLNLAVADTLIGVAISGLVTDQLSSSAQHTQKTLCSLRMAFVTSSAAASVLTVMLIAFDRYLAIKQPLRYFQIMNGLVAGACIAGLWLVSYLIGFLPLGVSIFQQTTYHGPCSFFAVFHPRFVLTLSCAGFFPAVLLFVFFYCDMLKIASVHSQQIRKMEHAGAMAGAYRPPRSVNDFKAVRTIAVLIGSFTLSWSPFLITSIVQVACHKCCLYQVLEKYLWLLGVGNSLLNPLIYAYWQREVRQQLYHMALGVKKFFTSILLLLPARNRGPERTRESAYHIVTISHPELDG
In words: (§1) Agonist activity at mouse GPR119 assessed as increase in cAMP level. It is filed as functional. (cAMP levels reflect the balance of adenylyl cyclase and phosphodiesterase activity.)

Series [4] addresses T2, Glucose-dependent insulinotropic receptor (Mus musculus, UniProt Q7TQP3).
T2 sequence (Q7TQP3 whole entry): T1 sequence (whole entry)
Described as §1. The format is functional.

Series [5] concerns the target T3, Glucose-dependent insulinotropic receptor (Homo sapiens) (UniProt Q8TDV5).
T3 sequence (whole entry): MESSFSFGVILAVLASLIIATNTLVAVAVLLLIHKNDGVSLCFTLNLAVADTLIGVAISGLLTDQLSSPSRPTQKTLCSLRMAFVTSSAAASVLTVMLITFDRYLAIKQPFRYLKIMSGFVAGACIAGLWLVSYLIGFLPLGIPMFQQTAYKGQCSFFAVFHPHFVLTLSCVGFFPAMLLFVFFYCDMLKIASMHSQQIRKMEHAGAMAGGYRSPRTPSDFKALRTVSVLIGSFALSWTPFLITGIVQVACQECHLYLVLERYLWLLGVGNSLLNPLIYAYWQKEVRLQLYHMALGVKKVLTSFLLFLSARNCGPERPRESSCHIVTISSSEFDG
The series can be described thus: (§2) Agonist activity at human GPR119 expressed in HEK293 cells assessed as increase in cAMP level after 30 mins by LANCE assay. The format is functional, cell-based.

Series [6] deals with T4, Glucose-dependent insulinotropic receptor (Homo sapiens, UniProt Q8TDV5).
T4 sequence (Q8TDV5 whole entry): T3 sequence (whole entry)
Described as §2. It is filed as functional, cell-based.

Series [7] in a line: Protein binding in mouse plasma at 10 uM. It is filed as ADME, cell-free. Particulars: read-out: PPB (converted).
A short description of series [8]: Solubility of the compound at pH 7.4. It is filed as physicochemical. The conditions noted are these: buffer.
The nature of series [9]: Protein binding in human plasma at 10 uM. Particulars: read-out: PPB (converted). The format is ADME, cell-free.

`N[C@@H](CC(=O)N1CCn2c(nnc2C(F)(F)F)C1)Cc1cc(F)c(F)cc1F`: the outcome with Rattus norvegicus and in the series on Mus musculus [1] was Active.
For `CC(C)OC(=O)N1[C@H]2CC[C@H]1CC(Oc1ncnc(Nc3ccc(C#N)cc3Cl)c1F)C2` (stereo partly specified), in the series on Mus musculus [2], the outcome was inactive. The %max is 29% in series [3] and 87% in [5]. Also, the 50% effective concentration (EC50) in series [4] turned out to be 46 nM; in series [6], 8 nM.
For the molecule `N#Cc1ccc(Oc2ncnc(OC3C4COCC3CN(c3ncc(F)cn3)C4)c2C2CC2)c(Cl)c1` (stereo unspecified), the %max was 100% in series [3] and 56% in series [5]. Also, the values for the 50% effective concentration (EC50) in [4] and in series [6] were 248 nM and 212 nM, respectively.
On the same counts, the results for `COCC1(OC(=O)N2CC3COCC(C2)C3Oc2ncnc(Nc3ccc(C#N)cc3F)c2F)CC1` (stereo unspecified) are 70%, 62%, 312 nM and 49 nM.
As to `CC1(OC(=O)N2C[C@H]3COC[C@@H](C2)[C@@H]3Oc2ncnc(Nc3c(F)cccc3F)c2F)CC1`, the Activity in the series on Mus musculus [2] was 31%. The %max in series [3] turned out to be 108%; in [5], 78%. Also, the EC50 in [4] was 113 nM; in series [6], 13 nM.
For `COc1c(Nc2ccc(S(C)(=O)=O)cc2F)ncnc1OC1C[C@@H]2COC[C@@H](C1)N2C(=O)OC1(C)CC1` (stereo partly specified), the fraction unbound at 10 µM was 0.081 in series [7] and 0.145 in [9]. Further, the results for the %max in series [3] and in series [5] were 79% and 73%, respectively. Further, the EC50 in [4] was 0.427 nM; in [6], 97 nM. The molecule further had a solubility in series [8] of 17 µM (≈ 9.12 µg/mL).
`N#Cc1ccc(Nc2ncnc(OC3C4COCC3CN(C(=O)OC3CCC3)C4)c2F)c(Cl)c1` (stereo unspecified): the %max in series [3] came to 60%; in series [5], 51%. In addition, the EC50 came to 60 nM in series [4] and 10 nM in series [6].
With `CC1(OC(=O)N2C[C@H]3COC[C@@H](C2)[C@@H]3Oc2ncnc(Nc3ccccc3F)c2F)CC1`, the Activity in the series on Mus musculus [2] worked out at 21%. Moreover, the %max in [3] turned out to be 76%; in series [5], 78%. Besides, the EC50 in series [4] was found to be 25 nM; in series [6] it was 6 nM.
As to `Cc1c(Nc2ccc(C#N)cc2Cl)ncnc1OC1C[C@@H]2CC[C@@H](C1)N2S(=O)(=O)C1CC1` (stereo partly specified), the fraction unbound at 10 µM in series [7] was 0.007; in series [9], 0.001. Besides, the concentration in solution in series [8] (solubility) came to 0.17 µM (≈ 0.0806 µg/mL).
With `CC1(OC(=O)N2CC3COCC(C2)C3Oc2ncnc(Nc3ccc(F)cc3F)c2F)CC1` (stereo unspecified), the Activity in the series with Mus musculus [2] turned out to be 27%. The figures for the %max in series [3] and in series [5] were 73% and 94%, respectively. The EC50 in [4] amounted to 44 nM; in [6] it was 15 nM.
With `CC1(COC(=O)N2CC3COCC(C2)C3Oc2ncnc(Nc3ccc(C#N)cc3Cl)c2F)COC1` (stereo unspecified), the %max in [3] came out at 46%; in [5], 41%. The EC50 in series [4] is 516 nM; in series [6], 188 nM.
For the molecule `CC(C)COC(=O)N1[C@H]2CC[C@H]1CC(Oc1ncnc(Nc3ccc(C#N)cc3Cl)c1F)C2` (stereo partly specified), the outcome in the series with Mus musculus [2] was inactive. Besides, the %max in [3] came to 44%; in series [5], 81%. The EC50 was found to be 21 nM in series [4] and 2.6 nM in series [6].
On the same counts, the results for `CC1(OC(=O)N2[C@H]3CC[C@H]2CC(Oc2ncnc(Nc4ccc(C#N)cc4Cl)c2F)C3)CC1` (stereo partly specified) are 17%, 42%, 79%, 67 nM and 3.5 nM.
As for `CC1(OC(=O)N2CC3COCC(C2)C3Oc2ncnc(Nc3cccnc3Cl)c2F)CC1` (stereo unspecified), in the series on Mus musculus [2], the Activity is 26%. For the same molecule, the %max was 84% in series [3] and 63% in [5]. Moreover, the 50% effective concentration (EC50) came out at 58 nM in [4] and 17 nM in series [6].
Turning to `CC1(OC(=O)N2CC3COCC(C2)C3Oc2ncnc(Nc3ccc(C#N)cc3Cl)c2F)CCC1` (stereo unspecified), the %max amounted to 88% in series [3] and 59% in series [5]. Besides, the EC50 in series [4] was determined as 60 nM; in [6] it was 10 nM.
For `CC1(OC(=O)N2[C@H]3CC[C@H]2CC(Oc2ncnc(Nc4ccc(C#N)cc4Cl)c2F)C3)CCC1` (stereo partly specified), the result with Mus musculus [2] was inactive. In addition, the %max was determined as 18% in series [3] and 77% in [5]. The values for the EC50 in [4] and in [6] were 42 nM and 5.1 nM, respectively.
As to `CC1(OC(=O)N2CC3COCC(C2)C3Oc2ncnc(Oc3ccccc3F)c2F)CC1` (stereo unspecified), in the series on Mus musculus [2], the Activity is recorded as 20%. Further, the %max in series [3] is 136%; in series [5], 114%. In addition, the values for the EC50 in series [4] and in [6] were 75 nM and 26 nM, respectively.
On the same counts, the results for `CC1(OC(=O)N2CC3COCC(C2)C3Oc2ncnc(Nc3ccc(-n4cncn4)cc3F)c2F)CC1` (stereo unspecified) are 27%, 83%, 73%, 278 nM and 19 nM.
On to `CCC1(OC(=O)N2CC3COCC(C2)C3Oc2ncnc(Nc3ccc(C#N)cc3F)c2F)CC1` (stereo unspecified), for which the values for the %max in [3] and in series [5] were 90% and 89%, respectively. In addition, the figures for the EC50 in series [4] and in series [6] were 43 nM and 6 nM, respectively.
